Measurements: PMC5511061 (ACS infectious diseases, 2017)

Legend:
[1] = system: HsAdoMetDC; settings: human versus T. brucei enzyme; cited from earlier work
[2] = system: T. brucei brucei Lister 427 bloodstream-form (BSF) cells; test: T. brucei cell viability growth assay; type: cell-based, Trypanosoma brucei brucei
[3] = biological target: T1, human AdoMetDC (HsAdoMetDC) (Homo sapiens, UniProt P17707); test: RapidFire-MS end-point AdoMetDC activity assay, human enzyme; type: biochemical
T1 sequence (P17707 1-334): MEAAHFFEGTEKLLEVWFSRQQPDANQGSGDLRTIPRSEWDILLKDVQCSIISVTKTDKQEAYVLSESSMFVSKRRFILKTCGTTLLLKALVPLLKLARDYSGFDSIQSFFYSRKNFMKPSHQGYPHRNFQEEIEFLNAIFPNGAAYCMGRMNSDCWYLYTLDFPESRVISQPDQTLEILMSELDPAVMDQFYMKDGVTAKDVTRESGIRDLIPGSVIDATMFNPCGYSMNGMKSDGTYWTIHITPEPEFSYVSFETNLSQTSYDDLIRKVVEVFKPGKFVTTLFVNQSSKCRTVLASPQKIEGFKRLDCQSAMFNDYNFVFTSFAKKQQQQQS

[4] = system: prozyme levels in T. brucei cells; test: Western blotting analysis of prozyme expression levels in treated cells; type: cell-based, Trypanosoma brucei; settings: cells grown 24 h with 1–2 × EC50 of compound versus vehicle
Method in brief: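 Bloodstream-form T. brucei treated 24 h with test compound; DMSO vehicle as neutral control and a reference AdoMetDC inhibitor as positive control. Cells harvested, lysed and run on SDS-PAGE. Blots probed with rabbit polyclonal anti-T. brucei prozyme (1000-fold dilution, Tris-buffered saline, 5% blocker). Membrane cut by molecular-weight marker; upper section probed with rabbit anti-BiP (100,000-fold) as loading control. Prozyme compared with vehicle.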

[5] = system: T. brucei cells; test: Rescue of cell growth inhibition with spermidine; type: cell-based, Trypanosoma brucei
[6] = In vitro metabolic stability in hepatic microsomes, human; type: in vitro ADME; settings: both
[7] = In vitro metabolic stability in hepatic microsomes, mouse; type: in vitro ADME; settings: male, CD-1, mouse
[8] = system: P-glycoprotein (human MDR1); test: MDCKII-hMDR1 monolayer permeability assay; type: in vitro ADME; settings: dog, MDCK-MDR1

| Structure (SMILES) | fold more potent against HsAdoMetDC [1] [fold] | EC50 fold below measured IC50 on the enzyme [2] [fold] | EC50 ([2]; Trypanosoma brucei, 48 h, read-out: T. brucei cell EC50) [nM] | IC50 [3] [nM] | Prozyme induction [4] | EC50 ([5]; Trypanosoma brucei, read-out: T. brucei cell EC50, – Spd) [nM] | rescue of cell growth inhibition by spermidine supplementation ([5]; over 100× EC50 concentrations of compound, 1 mM spermidine) | half-life at 1 μM [6] [h] | half-life at 1 μM [7] [h] | Papp A→B [8] [×10⁻⁶ cm/s] |
| --- | --- | --- | --- | --- | --- | --- | --- | --- | --- | --- |
| Cl.Cl.Cl.N=C(N)c1cccc(/C=N/N=C(\N)N/N=C/c2cccc(C(=N)N)c2)c1 [CGP 40215A] | 500 | – | – | – | – | – | – | – | – | – |
| Cc1nc2c(N)ncnc2n1[C@@H]1O[C@H](CN(C)C/C=C\CN)[C@@H](O)[C@H]1O [Compound 1] | – | 100 | 1.8 | 110 | yes | 0.3 | full rescue | > 1.5 | > 1.5 | 1.1 |
